According to ChEMBL document CHEMBL5724801, “EUbOPEN Chemogenomics Library - Multiplex” (2024):
“And” between values parts separate entries of the source, which are not always exact repeats. Equal entries are not always repeated.

System: HEK-293T
Test: Multiplex assay against HEK293T
Format: toxicity, cell-based
Settings: human
Method in brief: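 Per cents of healthy-nucleus cells form the tubulin, mitochondrial-mass and membrane-permeability phenotype values. Live cells were stained at seeding with Hoechst33342, BioTracker Green Microtubule Cytoskeleton Dye, MitoTracker Red and Annexin V Alexa Fluor 680. After compound addition they were imaged on a CQ1 microscope at 37°C and 5% CO2, and CellPathfinder machine-learning gating split them into Hoechst high-intensity objects or normal cells, normal cells into healthy, pyknosed or fragmented nuclei, and pyknosed cells into mitotic or apoptotic.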

[1] = 12 h, 1 µM, compound concentration 1 uM
[2] = 12 h, 10 µM, compound concentration 10 uM
[3] = 24 h, 1 µM, compound concentration 1 uM
[4] = 24 h, 10 µM, compound concentration 10 uM
[5] = 48 h, 1 µM, compound concentration 1 uM
[6] = 48 h, 10 µM, compound concentration 10 uM

## C[C@H](C[C@H](N)C(=O)O)C(=O)O [2S,4R-4-METHYLGLUTAMATE]
[1]
  Population Apoptotic (%): 6.61% and 13.76%
  Population Fragmented Nuclei (%): 2.69% and 5.93%
  Population Hoechst High Intensity Objects (%): 0.59% and 0.74%
  Population Membrane Permeable-Phenotype (%): 0% and 5.56%
  Population Mitochondria Different-Phenotype (%): 31.22% and 27.78%
  Population Mitotic Cells (%): 93.39% and 86.24%
  Population Normal (%): 99.41% and 99.26%
  Population Pyknosed Nuclei (%): 36.12% and 80.74%
  Total Cell Count: 337 and 136
[2]
  Population Apoptotic (%): 7.2% and 16.44%
  Population Fragmented Nuclei (%): 3.38% and 3.49%
  Population Hoechst High Intensity Objects (%): 0%
  Population Membrane Permeable-Phenotype (%): 0%
  Population Mitochondria Different-Phenotype (%): 31.06% and 20%
  Population Mitotic Cells (%): 92.8% and 83.56%
  Population Normal (%): 100%
  Population Pyknosed Nuclei (%): 42.23% and 84.88%
  Population Tubulin-Different-Phenotype (%): 3.73% and 10%
  Total Cell Count: 296 and 172
[3]
  Population Apoptotic (%): 6.4% and 17.39%
  Population Fragmented Nuclei (%): 1.63% and 2.47%
  Population Healthy Nuclei (%): 75.77% and 26.54%
  Population Hoechst High Intensity Objects (%): 0.36% and 0%
  Population Membrane Permeable-Phenotype (%): 1.67% and 0%
  Population Mitochondria Different-Phenotype (%): 13.13% and 13.95%
  Population Mitotic Cells (%): 93.6% and 82.61%
  Population Normal (%): 99.64% and 100%
  Population Tubulin-Different-Phenotype (%): 10.5% and 2.33%
[4]
  Population Apoptotic (%): 10.99% and 23.73%
  Population Fragmented Nuclei (%): 1.21% and 2.99%
  Population Healthy Nuclei (%): 80.4% and 38.31%
  Population Hoechst High Intensity Objects (%): 0%
  Population Membrane Permeable-Phenotype (%): 0.5% and 0%
  Population Mitochondria Different-Phenotype (%): 14.57% and 6.49%
  Population Mitotic Cells (%): 89.01% and 76.27%
  Population Normal (%): 100%
  Population Tubulin-Different-Phenotype (%): 7.29% and 2.6%
  Total Cell Count: 495 and 201
[5]
  Population Fragmented Nuclei (%): 3.3% and 2.56%
  Population Healthy Nuclei (%): 86.59% and 58.46%
  Population Hoechst High Intensity Objects (%): 0% and 2.5%
  Population Membrane Permeable-Phenotype (%): 4.15% and 2.63%
  Population Mitochondria Different-Phenotype (%): 11.93% and 28.95%
  Population Mitotic Cells (%): 93.48% and 76.32%
  Population Normal (%): 100% and 97.5%
[6]
  Population Apoptotic (%): 11.21% and 22.54%
  Population Fragmented Nuclei (%): 1.13% and 2.5%
  Population Healthy Nuclei (%): 90.25% and 75.31%
  Population Hoechst High Intensity Objects (%): 0% and 0.93%
  Population Membrane Permeable-Phenotype (%): 3.93% and 1.24%
  Population Mitochondria Different-Phenotype (%): 12.14% and 16.6%
  Population Mitotic Cells (%): 88.79% and 77.46%
  Population Normal (%): 100% and 99.07%
  Population Pyknosed Nuclei (%): 8.62% and 22.19%

## COc1c(Nc2ccc(S(C)(=O)=O)nc2C)ncnc1OC1CCN(C(=O)OC(C)C)CC1 [ADP-597]
[1]
  Population Apoptotic (%): 29% and 38%
  Population Fragmented Nuclei (%): 5% and 4%
  Population Healthy Nuclei (%): 78% and 80%
  Population Hoechst High Intensity Objects (%): 6% and 3%
  Population Membrane Permeable-Phenotype (%): 0%
  Population Mitochondria Different-Phenotype (%): 47% and 62%
  Population Mitotic Cells (%): 70% and 62%
  Population Normal (%): 93% and 96%
  Population Pyknosed Nuclei (%): 16% and 14%
  Population Tubulin-Different-Phenotype (%): 36% and 25%
  Total Cell Count: 430 and 347
[2]
  Population Apoptotic (%): 47%
  Population Fragmented Nuclei (%): 7%
  Population Healthy Nuclei (%): 75% and 72%
  Population Membrane Permeable-Phenotype (%): 0%
  Population Mitochondria Different-Phenotype (%): 70% and 71%
  Population Mitotic Cells (%): 52%
  Population Normal (%): 91% and 74%
  Population Pyknosed Nuclei (%): 17% and 20%
  Population Tubulin-Different-Phenotype (%): 44% and 36%
  Total Cell Count: 302 and 238
[3]
  Population Apoptotic (%): 23% and 30%
  Population Fragmented Nuclei (%): 7% and 6%
  Population Healthy Nuclei (%): 81% and 84%
  Population Hoechst High Intensity Objects (%): 2% and 3%
  Population Membrane Permeable-Phenotype (%): 0% and 1%
  Population Mitochondria Different-Phenotype (%): 20% and 34%
  Population Mitotic Cells (%): 76% and 69%
  Population Normal (%): 97% and 96%
  Population Pyknosed Nuclei (%): 11% and 9%
  Population Tubulin-Different-Phenotype (%): 16% and 15%
  Total Cell Count: 587 and 447
[4]
  Population Apoptotic (%): 44% and 63%
  Population Fragmented Nuclei (%): 9% and 11%
  Population Healthy Nuclei (%): 74% and 71%
  Population Hoechst High Intensity Objects (%): 7% and 21%
  Population Membrane Permeable-Phenotype (%): 0%
  Population Mitochondria Different-Phenotype (%): 58% and 54%
  Population Mitotic Cells (%): 55% and 36%
  Population Normal (%): 92% and 78%
  Population Pyknosed Nuclei (%): 15% and 17%
  Population Tubulin-Different-Phenotype (%): 38% and 25%
  Total Cell Count: 355 and 300
[5]
  Population Apoptotic (%): 25% and 36%
  Population Fragmented Nuclei (%): 13%
  Population Healthy Nuclei (%): 78% and 77%
  Population Hoechst High Intensity Objects (%): 2% and 5%
  Population Membrane Permeable-Phenotype (%): 0% and 1%
  Population Mitochondria Different-Phenotype (%): 18% and 23%
  Population Mitotic Cells (%): 75% and 63%
  Population Normal (%): 97% and 94%
  Population Pyknosed Nuclei (%): 8% and 9%
  Population Tubulin-Different-Phenotype (%): 13% and 14%
  Total Cell Count: 924 and 590
[6]
  Population Apoptotic (%): 35% and 43%
  Population Fragmented Nuclei (%): 15% and 13%
  Population Healthy Nuclei (%): 73%
  Population Hoechst High Intensity Objects (%): 4% and 10%
  Population Membrane Permeable-Phenotype (%): 0%
  Population Mitochondria Different-Phenotype (%): 38% and 32%
  Population Mitotic Cells (%): 64% and 56%
  Population Normal (%): 95% and 89%
  Population Pyknosed Nuclei (%): 11% and 12%
  Population Tubulin-Different-Phenotype (%): 23% and 18%
  Total Cell Count: 494 and 392

## COc1cc(Nc2ncc3c(n2)-c2ccc(Cl)cc2C(c2c(F)cccc2OC)=NC3)ccc1C(=O)O [ALISERTIB]
[1]
  Population Apoptotic (%): 38% and 61%
  Population Fragmented Nuclei (%): 3% and 7%
  Population Healthy Nuclei (%): 88% and 85%
  Population Hoechst High Intensity Objects (%): 5% and 7%
  Population Membrane Permeable-Phenotype (%): 0%
  Population Mitochondria Different-Phenotype (%): 44% and 69%
  Population Mitotic Cells (%): 61% and 38%
  Population Normal (%): 94% and 93%
  Population Pyknosed Nuclei (%): 7%
  Population Tubulin-Different-Phenotype (%): 46% and 49%
[2]
  Population Apoptotic (%): 61% and 88%
  Population Fragmented Nuclei (%): 8% and 9%
  Population Healthy Nuclei (%): 74% and 72%
  Population Hoechst High Intensity Objects (%): 9% and 15%
  Population Membrane Permeable-Phenotype (%): 0%
  Population Mitochondria Different-Phenotype (%): 80% and 82%
  Population Normal (%): 90% and 84%
  Population Pyknosed Nuclei (%): 16% and 17%
  Population Tubulin-Different-Phenotype (%): 68% and 54%
[3]
  Population Apoptotic (%): 50% and 47%
  Population Fragmented Nuclei (%): 10% and 9%
  Population Healthy Nuclei (%): 82% and 81%
  Population Hoechst High Intensity Objects (%): 3% and 9%
  Population Membrane Permeable-Phenotype (%): 0%
  Population Mitochondria Different-Phenotype (%): 25% and 47%
  Population Mitotic Cells (%): 50% and 52%
  Population Normal (%): 96% and 90%
  Population Pyknosed Nuclei (%): 7% and 9%
  Population Tubulin-Different-Phenotype (%): 31% and 30%
[4]
  Population Apoptotic (%): 54% and 56%
  Population Fragmented Nuclei (%): 8% and 12%
  Population Healthy Nuclei (%): 74% and 55%
  Population Membrane Permeable-Phenotype (%): 0% and 1%
  Population Mitochondria Different-Phenotype (%): 75% and 86%
  Population Mitotic Cells (%): 45% and 43%
  Population Normal (%): 93% and 65%
  Population Pyknosed Nuclei (%): 16% and 31%
  Population Tubulin-Different-Phenotype (%): 64% and 50%
[5]
  Population Apoptotic (%): 31% and 57%
  Population Fragmented Nuclei (%): 14% and 16%
  Population Healthy Nuclei (%): 79% and 77%
  Population Membrane Permeable-Phenotype (%): 0%
  Population Mitochondria Different-Phenotype (%): 14% and 27%
  Population Mitotic Cells (%): 68% and 42%
  Population Normal (%): 96% and 84%
  Population Pyknosed Nuclei (%): 5%
  Population Tubulin-Different-Phenotype (%): 17% and 24%
[6]
  Population Apoptotic (%): 48% and 82%
  Population Fragmented Nuclei (%): 13% and 19%
  Population Healthy Nuclei (%): 78% and 61%
  Population Membrane Permeable-Phenotype (%): 0% and 4%
  Population Mitochondria Different-Phenotype (%): 57% and 73%
  Population Normal (%): 94% and 67%
  Population Pyknosed Nuclei (%): 7% and 19%
  Population Tubulin-Different-Phenotype (%): 42% and 38%
